In ChEMBL document CHEMBL4138106, “Indole-coumarin-thiadiazole hybrids: An appraisal of their MCF-7 cell growth inhibition, apoptotic, antimetastatic and computational Bcl-2 binding potential” (Eur J Med Chem, 2017):
The source made the active and inactive calls. The calls are words filed in the database; no cut-off is given here.

Tests used:
Vero = experiment: Cytotoxicity against African green monkey Vero cells assessed as growth inhibition after 48 hrs by MTT assay; type: cell-based; details: Chlorocebus sabaeus
How it was run: (§1)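 Cells grown in DMEM with 10% FBS plus antibiotics at 37 °C under 5% CO2. 5×10^3 cells/well seeded and cultured overnight, then exposed to a range of concentrations for 48 h. Working dilutions made in DMEM from 25 mM DMSO stocks, with DMSO vehicle controls and vincristine as positive control. MTT at 1 mg/mL for 4 h, formazan dissolved in DMSO, A570. Viability taken relative to vehicle after blank subtraction.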

MCF7 [1] = experiment: Cytotoxicity against human MCF7 cells assessed as growth inhibition after 48 hrs by MTT assay; type: functional, cell-based; details: MCF7, 48 h; how it was run: as §1
MCF7 [2] = experiment: Induction of apoptosis in human MCF7 cells assessed as reduction in cell volume at 10 uM after 24 hrs by APOPercentage dye based light microscopic analysis; type: functional
How it was run: (§2)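 1×10^4 MCF-7 cells grown 48 h to sub-confluence in 96-well plates, then exposed for 24 h. Medium replaced with medium containing APOPercentage dye (phosphatidylserine exposure) for 1 h. Purple-red cells imaged by light microscopy. Cells then lysed and released dye read at 550 nm, against vehicle control.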

MCF7 [3] = experiment: Induction of apoptosis in human MCF7 cells assessed as expression in caspase 2 at 10 uM after 24 hrs by spectrofluorimetric analysis; type: functional, cell-based
How it was run: (§3)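 Initiator caspases 2, 8 and 9 measured in MCF-7 cells after 24 h exposure to 10 μM, using a fluorogenic caspase profiling kit (ex 380/em 460 nm). Signals normalized to vehicle control, set as 1, and expressed as fold change. Mean ± SD of three independent trials.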

MCF7 [4] = experiment: Induction of apoptosis in human MCF7 cells assessed as expression in caspase 9 at 10 uM after 24 hrs by spectrofluorimetric analysis; type: functional, cell-based; how it was run: as §3
MCF7 [5] = experiment: Induction of apoptosis in human MCF7 cells assessed as chromatin condensation at 10 uM after 24 hrs by APOPercentage dye based light microscopic analysis; type: functional, cell-based; how it was run: as §2
MCF7 [6] = experiment: Induction of apoptosis in human MCF7 cells assessed as deviations in cell morphology at 10 uM after 24 hrs by Acridine orange-ethidium bromide dual staining based fluorescence microscopic analysis; type: functional
MCF7 [7] = experiment: Induction of apoptosis in human MCF7 cells assessed as formation of apoptotic body at 10 uM after 24 hrs by Acridine orange-ethidium bromide dual staining based fluorescence microscopic analysis; type: functional, cell-based
MCF7 [8] = experiment: Induction of apoptosis in human MCF7 cells assessed as late apoptotic cells at 10 uM after 24 hrs by fluorescein-12-dUTP/propidium iodide staining based TUNEL assay; type: functional, cell-based
How it was run: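 About 1×10^5 MCF-7 cells/well in 24-well plates treated for 24 h. Cells fixed in 4% paraformaldehyde and permeabilized with 0.2% Triton X-100. Labelled with 50 µM fluorescein-12-dUTP and rTdT for 1 h at 37 °C, stopped with 2×SSC, counterstained with 1 mg/mL propidium iodide. Green TUNEL-positive nuclei scored by fluorescence microscopy.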

MCF7 [9] = experiment: Induction of apoptosis in human MCF7 cells assessed as dead cells at 10 uM after 24 hrs by Acridine orange-ethidium bromide dual staining based fluorescence microscopic analysis; type: functional, cell-based
How it was run: (§4)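 MCF-7 cells in 96-well plates exposed to test compound for 24 h at 37 °C in 5% CO2. Gross morphology first checked by phase contrast. Medium then removed and acridine orange (7.5 μg)/ethidium bromide (25 μg) stain added. Cells viewed by fluorescence microscopy through an FITC filter and scored as viable, early apoptotic, late apoptotic or nonviable by colour and nuclear form, against vehicle control.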

MCF7 [10] = experiment: Induction of apoptosis in human MCF7 cells assessed as nuclear chromatin condensation at 10 uM after 24 hrs by Hoechst 33342 staining based bright blue field inverted fluorescence microscopic analysis; type: functional, cell-based
How it was run: (§5)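 Treated MCF-7 cells were incubated for 10 min with Hoechst 33342 stock diluted 1:2,000 in PBS. Nuclei were examined by inverted fluorescence microscopy for condensation and fragmentation, compared with vehicle-control cells.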

MCF7 [11] = experiment: Induction of apoptosis in human MCF7 cells assessed as early apoptotic cells at 10 uM after 24 hrs by Acridine orange-ethidium bromide dual staining based fluorescence microscopic analysis; type: functional, cell-based; how it was run: as §4
MCF7 [12] = experiment: Induction of apoptosis in human MCF7 cells assessed as fragmented nuclei formation at 10 uM after 24 hrs by Acridine orange-ethidium bromide dual staining based fluorescence microscopic analysis; type: functional, cell-based; how it was run: as §4
MCF7 [13] = experiment: Induction of apoptosis in human MCF7 cells assessed as nuclear fragmented DNA formation at 10 uM after 24 hrs by Hoechst 33342 staining based bright blue field inverted fluorescence microscopic analysis; type: functional, cell-based; how it was run: as §5
MCF7 [14] = experiment: Induction of apoptosis in human MCF7 cells assessed as condensed nuclei formation at 10 uM after 24 hrs by Acridine orange-ethidium bromide dual staining based fluorescence microscopic analysis; type: functional, cell-based; how it was run: as §4
MCF7 [15] = experiment: Induction of apoptosis in human MCF7 cells assessed as cell shrinkage at 10 uM after 24 hrs by Acridine orange-ethidium bromide dual staining based fluorescence microscopic analysis; type: functional
MCF7 [16] = experiment: Induction of apoptosis in human MCF7 cells assessed as late apoptotic cells at 10 uM after 24 hrs by Acridine orange-ethidium bromide dual staining based fluorescence microscopic analysis; type: functional, cell-based; how it was run: as §4
MCF7 [17] = experiment: Inhibition of cell migration of human MCF7 cells after 24 hrs by inverted microscopy based monolayer wound healing migration assay; type: functional
How it was run: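 About 1×10^5 MCF-7 cells/well grown in DMEM to 80% confluence, then a single scratch made. Debris washed off with PBS and cells treated with test compound, with vincristine as positive control and a vehicle control. Wound gap imaged at 0, 24 and 48 h by inverted microscopy with a stage and eyepiece micrometer. Run in triplicate.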

MCF7 [18] = experiment: Induction of apoptosis in human MCF7 cells assessed as loss of cell membrane integrity at 10 uM after 24 hrs by Acridine orange-ethidium bromide dual staining based fluorescence microscopic analysis; type: functional
MCF7 [19] = experiment: Induction of apoptosis in human MCF7 cells assessed as expression in caspase 8 at 10 uM after 24 hrs by spectrofluorimetric analysis; type: functional, cell-based; how it was run: as §3
MCF7 [20] = experiment: Induction of apoptosis in human MCF7 cells assessed as condensed chromatin formation at 10 uM after 24 hrs by Acridine orange-ethidium bromide dual staining based fluorescence microscopic analysis; type: functional, cell-based; how it was run: as §4

C/C(=N/c1nnc(CCc2c[nH]c3ccccc23)s1)c1cc2cc(Br)ccc2oc1=O
IC50 (Vero): 43.1 µM
IC50 (MCF7 [1]): 36.1 µM

C/C(=N/c1nnc(Cc2c[nH]c3ccccc23)s1)c1cc2cc(Br)ccc2oc1=O
IC50 (Vero): 113 µM
IC50 (MCF7 [1]): 82.1 µM

C/C(=N/c1nnc(CCCc2c[nH]c3ccccc23)s1)c1cc2cc(Br)ccc2oc1=O
Activity (MCF7 [2]): Active
Activity (MCF7 [3]): inactive
Activity (MCF7 [4]): Active
Activity (MCF7 [5]): Active
Activity (MCF7 [6]): Active
Activity (MCF7 [7]): Active
Activity (MCF7 [8]): Active
Activity (MCF7 [9]): Active
Activity (MCF7 [10]): Active
Activity (MCF7 [11]): Active
IC50 (Vero): 116 µM
Activity (MCF7 [12]): Active
IC50 (MCF7 [1]): 8.01 µM
Activity (MCF7 [13]): Active
Activity (MCF7 [14]): Active
Activity (MCF7 [15]): Active
Activity (MCF7 [16]): Active
inhibition (MCF7 [17]): Active
Activity (MCF7 [18]): Active
Activity (MCF7 [19]): Active
Activity (MCF7 [20]): Active
